Screens: PubChem BioAssay, several laboratories
STAT3 blocker – IL-6 driven STAT3 reporter inhibitors, primary screen, U3A cells, luciferase, luminescence, MLSCN library. inhibition, % at 5.5 µM. 190,000 tested, 0.89% active. IL-6 STAT3-luciferase reporter; host cell line lacks STAT1;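 active = inhibition above the mean inhibition across all screened compounds plus 3 SD, cut at about 44% in these data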;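 also: 0% = DMSO only wells and 100% = 100 µM nifuroxazide control wells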
STAT1 act – STAT1 signaling activators, primary screen, cell-based, HTS, luciferase reporter; 200,000 tested, 2.6% active; NIH 3T3 STAT1-luciferase reporter, IFN-gamma, luminescence; 100% = IFN-gamma alone, no compound; activation (% of control), % at 5.5 µM;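 active = activation above the screen-wide mean activation plus 3 SD, cut at about 130% in these data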;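 also: raw ratio to IFN-gamma control signal so 100% means no change and 0% no light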
NF-kB neuron act – activators of NF-kB expression in neurons, primary screen, cell-based, HTS; human neuronal cells, NF-kB reporter expression; stronger effect = higher value; fold change at 12.5 µM; 190,000 tested, 1.6% active; in the data active = fold change above about 3.3
STAT1 inh – STAT1 signaling inhibitors, primary screen, cell-based, HTS, luciferase reporter | NIH 3T3 STAT1-luciferase reporter, IFN-gamma, luminescence | inhibition, % at 5.5 µM | 200,000 tested, 0.35% active;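 active = inhibition above a set limit, the mean inhibition across all tested compounds plus 3 SD, cut at about 34% in these data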;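 also: 0% = IFN-gamma with DMSO and 100% = IFN-gamma with 300 µM nifuroxazide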
STAT3 activator – IL-6 driven STAT3 reporter potentiators, primary screen, U3A cells, luciferase, luminescence, MLSCN library | IL-6 STAT3-luciferase reporter; 100% = signal with IL-6 EC80 alone | 190,000 tested, 0.91% active | AID 871, 2007 | activation (% of control), % at 5.6 µM;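 active = activation above the screen-wide mean of compound activation plus 3 SD, cut at about 130% in these data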;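 also: 0% = background luminescence of wells with medium and substrate only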
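Test system: Human STAT1-deficient U3A cells with stable STAT3-luciferase reporter | Also added: Interleukin-6, 33 ng/mL | Timing: Compound pre-incubation 1 h before IL-6, then 6 h stimulation at 37 °C | Technique: Luciferase reporter luminescence | Read-out: Percent of IL-6-only median luminescence | Benchmarks: IL-6-only wells as 100% reference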
APP 5'UTR act – activators of APP 5'UTR luciferase reporter, primary screen, SH-SY5Y cells; 190,000 tested, 1% active; activation, % at 2 µM; SH-SY5Y APP 5'UTR luciferase reporter, luminescence; zero percent = DMSO vehicle wells; AID 1276, 2008;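 active = activation above a set limit, based on mean plus 3 SD of controls, cut at about 140% in these data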
An asterisk follows results filed as active; . = not tested or not shown. The list is not random: actives were taken first. Their share in the collection is about 4.9%.

SMILES | STAT3 blocker | STAT1 act | NF-kB neuron act | STAT1 inh | STAT3 activator | APP 5'UTR act
COc1ccc(N2CCN(C(=O)c3cc4c(-c5ccc(Cl)cc5)nn(C)c4s3)CC2)cc1 | -30 | 90 | 0.56 | 12 | 133* | 2
O=C(Nc1ccc(C#Cc2ccccc2)cc1)C1CC1 | -46 | 196* | 3.9* | -107 | 143* | 110
CCCn1c(SCC(=O)Nc2ccccc2N2CCCCC2)nc2c1c(=O)n(C)c(=O)n2C | 4 | 98 | 0.9 | 2 | 99 | 2
Cc1ccc(-c2nc(C=Nc3ccccc3)c(O)o2)cc1 | 10 | 121 | 2.2 | -22 | 97 | 41
Cc1cccc(NC(=S)NN(Cc2ccccc2)c2ccccc2)c1C | 1 | 97 | 0.96 | 3 | 98 | .
CCOc1cc(/C=N/N=C(N)N)ccc1OCc1ccc(Cl)cc1 | 10 | 93 | 2.6 | 7 | 91 | -27
Cc1cc(C)nc(Nc2nc3ccccc3s2)n1 | -61 | 129* | 1.2 | -36 | 156* | 147*
Cc1ccc(/C=N/Nc2nnc(Cl)c3ccccc23)cc1 | -4 | 131* | 9.3* | -34 | 107 | 159*
CC(C)(C)OC(=O)N/N=C/c1cccc([N+](=O)[O-])c1 | -3 | 130* | 3.9* | -34 | 104 | 95
O=C(O)c1cccc(NC(=S)NC(=O)c2ccc(-c3ccccc3)cc2)c1 | 30 | 96 | 3.3* | 5 | 76 | 44
O=C(NCc1cccnc1)c1ccc(NC(=O)c2cccc([N+](=O)[O-])c2)cc1 | 8 | 100 | 0.8 | -2 | 96 | -10
O=C1N2CCCc3cccc(c32)C12Nc1ccccc1S2 (configuration not stated) | -35 | 99 | 0.84 | 1 | 135* | -4
Cc1nn(CC(=O)NCc2ccccc2F)c(C)c1[N+](=O)[O-] | 7 | 99 | 1.2 | 0 | 99 | -12
c1ccc(CSc2ccc(-c3ccccn3)nn2)cc1 | 35 | 106 | 6.5* | -7 | 74 | 139*
CSc1nsc(/C=C/Nc2ccc(C)c(C)c2)c1C#N | 7 | 97 | 1.2 | 2 | 97 | 4
Cc1ccc2c(c1)Cc1nc3ccccc3nc1-2 | 72* | 44 | 2.8 | 61* | 41 | 116
Cc1cc(C)c(Nc2cc(S(=O)(=O)O)c(N)c3c2C(=O)c2ccccc2C3=O)c(C)c1 | 3 | 94 | 0.76 | 6 | 94 | -18
O=C(Nc1ccc2c(c1)CCC2)c1cc2ccccc2o1 | 18 | 151* | 11* | -55 | 90 | 185*
Cc1cc(Cl)ccc1NC(=S)Nc1ccccn1 | -4 | 130* | 1.6 | -33 | 105 | 56
O=C(OCc1nnc(-c2ccc(Cl)cc2)o1)C12CC3CC(CC(O)(C3)C1)C2 | -20 | 138* | 1.1 | -40 | 117 | 53
COc1cccc(CNC(=O)C2CCN(c3cnccn3)CC2)c1 | -6 | 99 | 1.1 | 1 | 109 | -2
N/C(=N\OC(=O)c1cccc(Cl)c1)c1ccncc1 | 21 | 141* | 1.1 | -47 | 84 | 80
CC(C)Cn1c(=O)c2ccccc2n2c(SCC(=O)N3c4ccccc4CC3C)nnc12 (configuration not stated) | -1 | 97 | 0.85 | 4 | 98 | -9
Cc1ccc(-n2nc3ccc(N)cc3n2)cc1 | 1 | 150* | 2.7 | -52 | 102 | 7
COc1ccc(CSc2nc3ccccc3[nH]2)cc1 | 37 | 108 | 5.7* | -9 | 74 | 150*
SMILES | STAT3 blocker | STAT1 act | NF-kB neuron act | STAT1 inh | STAT3 activator | APP 5'UTR act
CCC(C)[C@H](N)c1cn([C@@H](Cc2ccc(O)cc2)C(=O)N2CCNCC2)nn1 (some centres not stated) | . | 103 | 1.4 | -1 | . | -11
Cn1c2c(c(=O)n(C)c1=O)C(CC(=O)Nc1ccc(F)cc1)C(=O)N2 (configuration not stated) | 5 | 107 | 1.2 | -10 | 101 | 14
O=C(COC(=O)c1cc(Br)c(Br)s1)NCCC1=CCCCC1 | -20 | 106 | 1.3 | -7 | 117 | -5
Cc1[nH]n(-c2ccccc2)c(=S)c1C=Nc1cccc([N+](=O)[O-])c1 | -13 | 93 | 1.1 | 8 | 118 | 11
COc1cccc(CN2CCN(Cc3ccc(O)cc3)CC2CCO)c1 (configuration not stated) | 1 | 101 | 1.3 | 0 | 101 | -9
Cc1cc(C)nc(NC(N)=NCCc2c[nH]c3ccccc23)n1 | 46* | 66 | 0.76 | 37* | 63 | -2
c1ccc(CSc2ccc(-c3cccs3)nn2)nc1 | 15 | 136* | 2.5 | -38 | 94 | 78
CN1C(=O)C2(Oc3ccccc3C3CC(c4ccccc4)=NN32)c2ccccc21 (configuration not stated) | -14 | 98 | 1.8 | 2 | 120 | 137*
COC(=O)c1ccc(CSc2nnc(-c3ccc4c(c3)OCO4)n2-c2ccccc2)o1 | 16 | 95 | 1.1 | 6 | 87 | -7
COc1ccc(/C=N/N2C(=O)c3ccccc3C2=O)cc1 | 2 | 103 | 1.3 | -3 | 101 | 2
COc1ccc(C(=O)NC2(C(F)(F)F)NC(=O)N(CCCc3ccccc3)C2=O)cc1OC (configuration not stated) | 8 | 95 | 0.93 | 5 | 94 | -11
O=C(Cc1csc(Nc2nc(=S)[nH]c3ccccc23)n1)N1CCN(c2cccc(C(F)(F)F)c2)CC1 | -38 | 92 | 1.5 | 7 | 135* | -3
COc1ccc(C(=O)NCCSc2ccccc2)cc1OC | -15 | 134* | 2 | -39 | 118 | 46
Cc1ccc(N/C=C/C(=O)c2ccc(C)cc2)cc1 | 28 | 144* | 5.2* | -48 | 81 | 91
CCOC(=O)C1CCN(S(=O)(=O)c2ccc(OC)c(Cl)c2)CC1 | 3 | 96 | 1.4 | 2 | 105 | 1
O=C1c2ccccc2N2C(=O)c3ccccc3[C@H]2N1c1ccccc1 | 24 | 96 | 0.82 | 4 | 85 | 3
Cc1ccc2oc(-c3cccc(N)c3)nc2c1 | 27 | 92 | 8.9* | 8 | 84 | 158*
Cc1cc(C)nc(Nc2n[nH]c(-c3ccc(N)cc3)n2)n1 | 5 | 156* | 3.2 | -54 | 96 | .
CCCCOc1ccc(C(C)NC(=O)CCS(=O)(=O)Cc2ccccc2Cl)cc1 (configuration not stated) | 0 | 94 | 1.1 | 7 | 101 | -3
CCc1ccc(C2CC(c3ccco3)=NN2S(C)(=O)=O)cc1 (configuration not stated) | 18 | 138* | 4.8* | -42 | 90 | 155*
O=C(CC(Nc1ccc(Cl)cc1)C(=O)O)c1ccccc1 (configuration not stated) | 27 | 147* | 2.4 | -50 | 80 | 209*
CNC(=O)c1ccc(-c2ccc(OC)cc2)s1 | 17 | 138* | 4.6* | -42 | 88 | 99
